Published values gathered from unrelated publications.
M-phase phosphoprotein 8 chromodomain: M-phase phosphoprotein 8, chromodomain (Homo sapiens, UniProt Q99549)
AChE: AChE (Phlebotomus papatasi, UniProt M1F887)
IKBKB: Inhibitor of nuclear factor kappa-B kinase subunit beta (IKBKB, Homo sapiens, UniProt O14920)
HTR1A: 5-hydroxytryptamine receptor 1A (HTR1A, Homo sapiens, UniProt P08908)

SMILES | target | test | IC50
CCN(CCCC[C@H](NC(=O)[C@H](CC(C)C)NC(=O)[C@H](C)NC(=O)[C@H](Cc1ccccc1)NC(=O)c1ccc(N)cc1)C(=O)N[C@@H](CO)C(N)=O)C(C)C | M-phase phosphoprotein 8 chromodomain | cell-free assay, TR-FRET | 1800 nM
CNC(=O)Oc1cccc2c1OC(C)(C)C2 | AChE | enzyme activity, inhibitor | 8 nM
COCCOCOc1cc(OCc2ccc(Br)cc2)c(C(=O)/C=C/c2ccc(C(=O)O)cc2)cc1C12CC3CC(CC(C3)C1)C2 | IKBKB | enzyme activity, inhibitor, TR-FRET | 2730 nM
CNC(=O)Oc1cccc2c1OC(C)(C)O2 | AChE | enzyme activity, inhibitor | 15 nM
CCCCCNC(=N)N/N=C/c1c[nH]c2ccc(OC)cc12 | HTR1A | calcium signal, antagonist | 870 nM
O=c1c2ccccc2[se]n1-c1ccccc1 | Leucine-rich repeat serine/threonine-protein kinase 2 (LRRK2, Homo sapiens, UniProt Q5S007) | enzyme activity, inhibitor, radiometric | 2000 nM
COCCOCOc1cc(OCc2cc(F)cc(F)c2)c(C(=O)/C=C/c2ccc(C(=O)O)cc2)cc1C12CC3CC(CC(C3)C1)C2 | IKBKB | enzyme activity, inhibitor, TR-FRET | 1830 nM
CCN(CCCC[C@H](NC(=O)[C@H](Cc1ccccc1)NC(=O)[C@H](C)NC(=O)[C@H](Cc1ccccc1)NC(=O)c1cccnc1)C(=O)N[C@@H](CO)C(N)=O)C(C)C | M-phase phosphoprotein 8 chromodomain | cell-free assay, TR-FRET | 550 nM
C=C(C)[C@@H]1CCC(C)=C[C@H]1c1c(O)cc(CCCCC)cc1O | G-protein coupled receptor 52 (GPR52, Homo sapiens, UniProt Q9Y2T5) | cAMP, antagonist | 2450 nM
CNC(=O)Oc1cccc2ccccc12 | AChE | enzyme activity, inhibitor | 167 nM
CCN(CCCC[C@H](NC(=O)[C@H](CC(C)C)NC(=O)[C@H](C)NC(=O)[C@H](Cc1ccccc1)NC(=O)c1cccnc1)C(=O)N[C@@H](CO)C(N)=O)C(C)C | M-phase phosphoprotein 8 chromodomain | cell-free assay, TR-FRET | 2200 nM
CC(CCc1ccccc1)NC(C)C(O)c1ccc(O)cc1 (centres unmarked) | HTR1A | ligand displacement, radioligand | 3380 nM
CCOP(=O)(OCC)Oc1ccc2c(C)c(Cl)c(=O)oc2c1 | AChE | enzyme activity, inhibitor | 430 nM
CCN(CCCC[C@H](NC(=O)[C@H](CC(C)C)NC(=O)[C@H](C)NC(=O)[C@H](Cc1ccccc1)NC(=O)c1ccc(N)c(Br)c1)C(=O)N[C@@H](CO)C(N)=O)C(C)C | M-phase phosphoprotein 8 chromodomain | cell-free assay, TR-FRET | 400 nM
COc1ncccc1-c1cnn2ccc(N3CCN(C(=O)OC(C)C)CC3)nc12 | Alpha-2C adrenergic receptor (ADRA2C, Homo sapiens, UniProt P18825) | cell-free assay | > 30000 nM
CCN(CCCC[C@H](NC(=O)[C@H](CC(C)C)NC(=O)[C@H](C)NC(=O)[C@H](Cc1ccccc1)NC(=O)c1ccc(NC)cc1)C(=O)N[C@@H](CO)C(N)=O)C(C)C | M-phase phosphoprotein 8 chromodomain | cell-free assay, TR-FRET | 4400 nM
O=C(CCCc1ccc(N(CCCl)CCCl)cc1)NCCC1CCN(CCOc2ccc(Oc3c(-c4ccc(O)cc4)sc4cc(O)ccc34)cc2)CC1 | Estrogen receptor (ESR1, Homo sapiens, UniProt P03372) | ligand displacement, radioligand | 37 nM
